Experimental data taken from ChEMBL document CHEMBL1165950, “Design and synthesis of new potent anticancer pyrazoles with high FLT3 kinase inhibitory selectivity” (Bioorg Med Chem, 2010).

Assays:
Assay type in all cases: functional
EKVX [1] = experiment: Cytotoxicity against human EKVX cells assessed as cell growth at 10 uM; details: read-out: Activity
In short: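 Single-dose NCI-60 screen at 10 µM. Cells were grown in RPMI 1640 with 5% FBS and 2 mM L-glutamine, then treated for 48 h at 37 °C. Protein was measured by SRB staining with absorbance at 515 nm. Percentage growth was recorded, and inhibition percentage was calculated as 100 minus growth percentage.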

UACC-257 = experiment: Cytotoxicity against human UACC257 cells assessed as cell growth at 10 uM; details: read-out: Activity
In short: (§1)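 NCI-60 screen: cells grown in RPMI 1640 with 5% FBS and 2 mM L-glutamine, plated at 5000–40,000 cells/well according to doubling time, and preincubated 24 h at 37 °C, 5% CO2. The single 10 µM dose (DMSO stock) was added, then incubated 48 h. Cells were TCA-fixed and stained with 0.4% SRB, read at 515 nm, and growth % calculated against time-zero and control plates.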

HOP-62 = experiment: Cytotoxicity against human HOP62 cells assessed as cell growth at 0.01 uM after 48 hrs by sulforhodamine B assay; details: HOP-62, 48 h, read-out: Activity
EKVX [2] = experiment: Cytotoxicity against human EKVX cells assessed as cell growth at 10 uM after 48 hrs by sulforhodamine B assay; details: read-out: Activity
OVCAR-5 [3] = experiment: Cytotoxicity against human OVCAR5 cells assessed as cell growth at 10 uM after 48 hrs by sulforhodamine B assay; details: OVCAR-5, 48 h, read-out: Activity
NCI-H460 = experiment: Cytotoxicity against human NCI-H460 cells assessed as cell growth at 10 uM; details: read-out: Activity; in short: as §1
MDA-MB-231 = experiment: Cytotoxicity against human MDA-MB-231 cells assessed as cell growth at 10 uM; details: read-out: Activity; in short: as §1
SN12C = experiment: Cytotoxicity against human SN12C cells assessed as cell growth at 10 uM after 48 hrs by sulforhodamine B assay; details: read-out: Activity
NCI-H23 = experiment: Cytotoxicity against human NCI-H23 cells assessed as cell growth at 0.001 uM after 48 hrs by sulforhodamine B assay; details: NCI-H23, 48 h, read-out: Activity
KM12 = experiment: Cytotoxicity against human KM12 cells assessed as cell growth at 100 nM after 48 hrs by sulforhodamine B assay; details: KM12, 48 h, read-out: Activity
LOX IMVI [4] = experiment: Cytotoxicity against human LOXIMVI cells assessed as cell growth at 1 uM after 48 hrs by sulforhodamine B assay; details: read-out: Activity
MOLT-4 = experiment: Cytotoxicity against human MOLT4 cells assessed as cell growth at 1 uM after 48 hrs by sulforhodamine B assay; details: MOLT-4, 48 h, read-out: Activity
SF-268 = experiment: Cytotoxicity against human SF268 cells assessed as cell growth at 1 uM after 48 hrs by sulforhodamine B assay; details: SF-268, 48 h, read-out: Activity
CCRF-CEM = experiment: Cytotoxicity against human CCRF-CEM cells assessed as cell growth at 0.001 uM after 48 hrs by sulforhodamine B assay; details: read-out: Activity
In short: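 NCI-60 five-dose screen. Cells were grown in RPMI 1640 with 5% FBS and 2 mM L-glutamine, plated at 5000–40,000 cells/well and preincubated for 24 h. Time-zero plates were TCA-fixed. DMSO-solubilized drug was added at five concentrations (10-fold or ½-log serial dilutions) for 48 h at 37 °C, 5% CO2. Cells were TCA-fixed, stained with 0.4% SRB and read at 515 nm. Percent growth used time-zero, control and test absorbances.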

MDA-MB-435 = experiment: Cytotoxicity against human MDA-MB-435 cells assessed as cell growth at 10 uM; details: read-out: Activity; in short: as §1
OVCAR-4 = experiment: Cytotoxicity against human OVCAR4 cells assessed as cell growth at 10 uM after 48 hrs by sulforhodamine B assay; details: OVCAR-4, 48 h, read-out: Activity
LOX IMVI [5] = experiment: Cytotoxicity against human LOXIMVI cells assessed as cell growth at 0.001 uM after 48 hrs by sulforhodamine B assay; details: read-out: Activity
SNB-75 = experiment: Cytotoxicity against human SNB75 cells assessed as cell growth at 10 uM; details: read-out: Activity; in short: as §1
HCT-15 [6] = experiment: Cytotoxicity against human HCT15 cells assessed as cell growth at 10 uM after 48 hrs by sulforhodamine B assay; details: HCT-15, 48 h, read-out: Activity
OVCAR-5 [7] = experiment: Cytotoxicity against human OVCAR5 cells assessed as cell growth at 0.001 uM after 48 hrs by sulforhodamine B assay; details: OVCAR-5, 48 h, read-out: Activity
PC-3 [8] = experiment: Cytotoxicity against human PC3 cells assessed as cell growth at 0.01 uM after 48 hrs by sulforhodamine B assay; details: PC-3, 48 h, read-out: Activity
SF-539 = experiment: Cytotoxicity against human SF539 cells assessed as cell growth at 100 nM after 48 hrs by sulforhodamine B assay; details: SF-539, 48 h, read-out: Activity
SK-OV-3 = experiment: Growth inhibition of human SKOV3 cells after 48 hrs by sulforhodamine B assay; details: SK-OV-3, 48 h; for CC50: read-out: LC50 (the source's name)
In short: (§2)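 NCI 60-cell screen, five-dose mode. Cells grown in RPMI 1640 with 5% FBS and 2 mM L-glutamine and plated at 5000-40,000 cells/well according to doubling time. After 24 h preincubation, a Tz plate was TCA-fixed. Five concentrations (10-fold or 1/2 log dilutions) were applied for 48 h at 37 °C. SRB staining read at 515 nm. IC50 taken from [(Ti-Tz)/(C-Tz)]×100 = 50.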

HCT-116 = experiment: Cytotoxicity against human HCT116 cells assessed as cell growth at 0.001 uM after 48 hrs by sulforhodamine B assay; details: HCT-116, 48 h, read-out: Activity
HCT-15 [9] = experiment: Cytotoxicity against human HCT15 cells assessed as cell growth at 1 uM after 48 hrs by sulforhodamine B assay; details: HCT-15, 48 h, read-out: Activity
U-251 = experiment: Cytotoxicity against human U251 cells assessed as cell growth at 0.001 uM after 48 hrs by sulforhodamine B assay; details: U-251, 48 h, read-out: Activity
HOP-92 [10] = experiment: Growth inhibition of human HOP92 cells after 48 hrs by sulforhodamine B assay; details: HOP-92, 48 h; for CC50: read-out: LC50 (the source's name); in short: as §2
[11] = Cytotoxicity against human Hs 578T cells assessed as cell growth at 0.01 uM after 48 hrs by sulforhodamine B assay; details: read-out: Activity
SW-620 = experiment: Cytotoxicity against human SW620 cells assessed as cell growth at 1 uM after 48 hrs by sulforhodamine B assay; details: SW-620, 48 h, read-out: Activity
PC-3 [12] = experiment: Cytotoxicity against human PC3 cells assessed as cell growth at 1 uM after 48 hrs by sulforhodamine B assay; details: PC-3, 48 h, read-out: Activity
M14 = experiment: Growth inhibition of human M14 cells after 48 hrs by sulforhodamine B assay; details: M14, 48 h; for CC50: read-out: LC50 (the source's name); in short: as §2
HOP-92 [13] = experiment: Cytotoxicity against human HOP92 cells assessed as cell growth at 0.001 uM after 48 hrs by sulforhodamine B assay; details: HOP-92, 48 h, read-out: Activity

Row | SMILES | growth at 10 µM (EKVX [1]) | growth at 10 µM (UACC-257) | growth at 0.01 µM (HOP-62) | growth at 10 µM (EKVX [2]) | growth at 10 µM (OVCAR-5 [3]) | growth at 10 µM (NCI-H460) | growth at 10 µM (MDA-MB-231) | growth at 10 µM (SN12C) | growth at 0.001 µM (NCI-H23) | growth at 0.1 µM (KM12) | growth at 1 µM (LOX IMVI [4]) | growth at 1 µM (MOLT-4) | growth at 1 µM (SF-268) | growth at 0.001 µM (CCRF-CEM) | growth at 10 µM (MDA-MB-435) | growth at 10 µM (OVCAR-4) | growth at 0.001 µM (LOX IMVI [5]) | growth at 10 µM (SNB-75) | growth at 10 µM (HCT-15 [6]) | growth at 0.001 µM (OVCAR-5 [7]) | also measured
1 | COc1cc(C)cc(-c2c(-c3ccnc(-c4ccc(N(C)C)cc4)c3)cnn2CC#N)c1 | 45.8% | 83.8% | 62% | 2% | 97% | -5.33% | 18.7% | 16% | 86% | -36% | 12% | -2% | 24% | 95% | -14.7% | 25% | 88% | -21.1% | 9% | 90% | growth at 0.01 µM (PC-3 [8]): 30%; growth at 0.1 µM (SF-539): -29%; GI50 (SK-OV-3): 504 nM; TGI (SK-OV-3): > 100000 nM; CC50 (SK-OV-3): > 100000 nM; growth at 0.001 µM (HCT-116): 102%; growth at 1 µM (HCT-15 [9]): 9%; growth at 0.001 µM (U-251): 95%; GI50 (HOP-92 [10]): < 10 nM; TGI (HOP-92 [10]): 55.3 nM; CC50 (HOP-92 [10]): > 100000 nM; growth at 0.01 µM [11]: 58%; growth at 1 µM (SW-620): 11%; growth at 1 µM (PC-3 [12]): 13%; GI50 (M14): 54.1 nM; TGI (M14): 483 nM; CC50 (M14): > 100000 nM; growth at 0.001 µM (HOP-92 [13]): 26%
2 | Cc1cc(O)cc(-c2nn(CC#N)cc2-c2ccnc(-c3ccc(N(C)C)cc3)c2)c1 | 71.6% | 54.1% | 89% | -1% | -18% | 25.6% | 40.8% | -29% | 94% | 66% | 29% | 11% | 17% | 97% | -43.2% | 9% | 103% | -12.8% | -39% | 96% | growth at 0.01 µM (PC-3 [8]): 92%; growth at 0.1 µM (SF-539): 91%; GI50 (SK-OV-3): 2850 nM; TGI (SK-OV-3): 8030 nM; CC50 (SK-OV-3): > 100000 nM; growth at 0.001 µM (HCT-116): 95%; growth at 1 µM (HCT-15 [9]): 14%; growth at 0.001 µM (U-251): 101%; GI50 (HOP-92 [10]): 3030 nM; TGI (HOP-92 [10]): 46800 nM; CC50 (HOP-92 [10]): > 100000 nM; growth at 0.01 µM [11]: 95%; growth at 1 µM (SW-620): 10%; growth at 1 µM (PC-3 [12]): 18%; GI50 (M14): 1830 nM; TGI (M14): 4760 nM; CC50 (M14): 20400 nM; growth at 0.001 µM (HOP-92 [13]): 80%
3 | COc1cc(C)cc(-c2nn(CC#N)cc2-c2ccnc(-c3ccc(N(C)C)cc3)c2)c1 | 41% | 68.2% | 99% | 23% | 15% | 2.65% | -2.19% | -8% | 93% | 10% | 5% | 13% | -2% | 97% | -22.6% | 15% | 98% | -25.5% | -20% | 98% | growth at 0.01 µM (PC-3 [8]): 96%; growth at 0.1 µM (SF-539): -31%; GI50 (SK-OV-3): 304 nM; TGI (SK-OV-3): 882 nM; CC50 (SK-OV-3): > 100000 nM; growth at 0.001 µM (HCT-116): 96%; growth at 1 µM (HCT-15 [9]): -1%; growth at 0.001 µM (U-251): 94%; GI50 (HOP-92 [10]): 557 nM; TGI (HOP-92 [10]): 26600 nM; CC50 (HOP-92 [10]): > 100000 nM; growth at 0.01 µM [11]: 100%; growth at 1 µM (SW-620): 19%; growth at 1 µM (PC-3 [12]): 17%; GI50 (M14): 258 nM; TGI (M14): 769 nM; CC50 (M14): > 100000 nM; growth at 0.001 µM (HOP-92 [13]): 102%
